Assay type in all cases: cell-based
In experiment [1] the target is Histone-lysine N-methyltransferase EZH2 (Mus musculus) (UniProt Q61188). The experiment can be described thus: Inhibition of EZH2 in mouse B16-F1 migrating cells assessed as fold change in H3K27me3-independent regulated Ltbp1-mRNA expression at 3 uM measured by […] analysis relative to control cells. In outline:
(§1)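 Confluent B16-F1 cells on fibronectin-coated plates were scratched at multiple sites, washed once with DMEM and left to migrate 3 h in growth medium (37 °C, 7% CO2); unscratched cells served as control. GSK343 (3 µM) was added 3 h before lysis. Poly A mRNA was sequenced (RNA-seq), with 5 replicates for untreated and 3 for treated cells. Differential expression was called by linear model with batch correction, at FDR <0.05 and fold change ≥1.3.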

Experiment [2] has the same target. Nature of the experiment: Inhibition of EZH2 in mouse B16-F1 migrating cells assessed as fold change in H3K27me3-independent regulated Aldoc-mRNA expression at 3 uM measured by ChIP-seq analysis relative to control cells. In outline: as §1
For experiment [3] the target is unchanged. The experiment can be described thus: Inhibition of EZH2 in mouse B16-F1 migrating cells assessed as fold change in H3K27me3-independent regulated Coq10b-mRNA expression at 3 uM measured by […] analysis relative to control cells. The method, boiled down: as §1
Experiment [4] has the same target. Nature of the experiment: Inhibition of EZH2 in mouse B16-F1 migrating cells assessed as fold change in H3K27me3-independent regulated Fam214b-mRNA expression at 3 uM measured by […] analysis relative to control cells. In outline:
as §1

Experiment [5] has the same target. Nature of the experiment: Inhibition of EZH2 in mouse B16-F1 migrating cells assessed as fold change in H3K27me3-buffered regulated Nup37-mRNA expression at 3 uM measured by […] analysis relative to control cells. In outline: (§2)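 Confluent B16-F1 cells on fibronectin-coated plates, cultured at 37 °C and 7% CO2, were scratched at multiple sites to induce migration. They were then held 3 h in growth medium containing 3 µM GSK343, with the inhibitor added 3 h before lysis. Unscratched cells served as controls. Poly A mRNA was analysed by RNA-seq (n=3 GSK343, n=5 controls). Linear models removed batch effects, and buffered genes were those altered only under GSK343 (FDR <0.05, fold change >1.3).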

The target is the same in experiment [6]. Nature of the experiment: Inhibition of EZH2 in mouse B16-F1 migrating cells assessed as fold change in H3K27me3-buffered regulated Zc3h7a-mRNA expression at 3 uM measured by […] analysis relative to control cells. In outline:
as §1

Experiment [7] has the same target. Nature of the experiment: Inhibition of EZH2 in mouse B16-F1 migrating cells assessed as fold change in H3K27me3-buffered regulated Hdac10-mRNA expression at 3 uM measured by […] analysis relative to control cells. In outline:
as §2

Experiment [8] has the same target. Nature of the experiment: Inhibition of EZH2 in mouse B16-F1 migrating cells assessed as fold change in H3K27me3-buffered regulated Rnf145-mRNA expression at 3 uM measured by […] analysis relative to control cells. The method, boiled down: as §1
For experiment [9] the target is unchanged. Nature of the experiment: Inhibition of EZH2 in mouse B16-F1 migrating cells assessed as fold change in H3K27me3-buffered regulated Paxbp1-mRNA expression at 3 uM measured by […] analysis relative to control cells. In outline:
as §2

Experiment [10] shares this target. The experiment can be described thus: Inhibition of EZH2 in mouse B16-F1 migrating cells assessed as fold change in H3K27me3-buffered regulated Irf1-mRNA expression at 3 uM measured by […] analysis relative to control cells. In outline:
as §2

In experiment [11] the target is T1, RNA polymerase II (Mus musculus) (UniProt P08775+Q8CFI7+P97760+A0A3Q4L2S8+Q80UW8+P61219+P62488+Q923G2+P60898+O08740+Q63871+P62876). The experiment can be described thus: Inhibition of RNA polymerase II in mouse B16-F1 migrating cells assessed as fold change in Pgp-RNA stability at 0.1 mM measured by […] analysis relative to control cells.
Experiment [12] addresses T1, RNA polymerase II (Mus musculus). The experiment can be described thus: Inhibition of RNA polymerase II in mouse B16-F1 migrating cells assessed as fold change in Tk2-RNA stability at 0.1 mM measured by […] analysis relative to control cells.
The target is the same in experiment [13]. Nature of the experiment: Inhibition of RNA polymerase II in mouse B16-F1 migrating cells assessed as fold change in Higd1a-RNA stability at 0.1 mM measured by ChIP-seq analysis relative to control cells.
The target is the same in experiment [14]. Nature of the experiment: Inhibition of RNA polymerase II in mouse B16-F1 migrating cells assessed as fold change in Rpl27-RNA stability at 0.1 mM measured by […] analysis relative to control cells.
Experiment [15] has the same target. Nature of the experiment: Inhibition of RNA polymerase II in mouse B16-F1 migrating cells assessed as fold change in Cdk5rap3-RNA stability at 0.1 mM measured by […] analysis relative to control cells. In outline: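 Mouse B16-F1 melanoma cells grown to confluence on fibronectin in DMEM/10% FCS at 37 °C, 7% CO2. Migration induced by multiple scratches and 3 h incubation; unscratched controls. DRB 0.1 mM added 3 h before lysis. RNA from poly A-selected mRNA was sequenced (RNA-seq, three replicates per DRB group). Fold change computed for DRB-treated migrating vs DRB-treated control cells; cutoffs fold change >1.3, FDR <0.05.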

Experiment [16] shares this target. Nature of the experiment: Inhibition of RNA polymerase II in mouse B16-F1 migrating cells assessed as fold change in Trpv2-RNA stability at 0.1 mM measured by […] analysis relative to control cells.
Experiment [17] has the same target. The experiment can be described thus: Inhibition of RNA polymerase II in mouse B16-F1 migrating cells assessed as fold change in Calu-RNA stability at 0.1 mM measured by […] analysis relative to control cells.
The target is the same in experiment [18]. Nature of the experiment: Inhibition of RNA polymerase II in mouse B16-F1 migrating cells assessed as fold change in Agps-RNA stability at 0.1 mM measured by […] analysis relative to control cells.
For experiment [19] the target is unchanged. The experiment can be described thus: Inhibition of RNA polymerase II in mouse B16-F1 migrating cells assessed as fold change in Xpo1-RNA stability at 0.1 mM measured by […] analysis relative to control cells.
For experiment [20] the target is unchanged. Nature of the experiment: Inhibition of RNA polymerase II in mouse B16-F1 migrating cells assessed as fold change in AU019823-RNA stability at 0.1 mM measured by […] analysis relative to control cells.
The target is the same in experiment [21]. The experiment can be described thus: Inhibition of RNA polymerase II in mouse B16-F1 migrating cells assessed as fold change in Brd2-RNA stability at 0.1 mM measured by […] analysis relative to control cells.
Experiment [22] has the same target. Nature of the experiment: Inhibition of RNA polymerase II in mouse B16-F1 migrating cells assessed as fold change in Yes1-RNA stability at 0.1 mM measured by […] analysis relative to control cells.
Experiment [23] has the same target. The experiment can be described thus: Inhibition of RNA polymerase II in mouse B16-F1 migrating cells assessed as fold change in Cenpc1-RNA stability at 0.1 mM measured by […] analysis relative to control cells.
The target is the same in experiment [24]. The experiment can be described thus: Inhibition of RNA polymerase II in mouse B16-F1 migrating cells assessed as fold change in 2310030G06Rik-RNA stability at 0.1 mM measured by […] analysis relative to control cells.

Chain of Histone-lysine N-methyltransferase EZH2 (Mus musculus) (Q61188 whole entry): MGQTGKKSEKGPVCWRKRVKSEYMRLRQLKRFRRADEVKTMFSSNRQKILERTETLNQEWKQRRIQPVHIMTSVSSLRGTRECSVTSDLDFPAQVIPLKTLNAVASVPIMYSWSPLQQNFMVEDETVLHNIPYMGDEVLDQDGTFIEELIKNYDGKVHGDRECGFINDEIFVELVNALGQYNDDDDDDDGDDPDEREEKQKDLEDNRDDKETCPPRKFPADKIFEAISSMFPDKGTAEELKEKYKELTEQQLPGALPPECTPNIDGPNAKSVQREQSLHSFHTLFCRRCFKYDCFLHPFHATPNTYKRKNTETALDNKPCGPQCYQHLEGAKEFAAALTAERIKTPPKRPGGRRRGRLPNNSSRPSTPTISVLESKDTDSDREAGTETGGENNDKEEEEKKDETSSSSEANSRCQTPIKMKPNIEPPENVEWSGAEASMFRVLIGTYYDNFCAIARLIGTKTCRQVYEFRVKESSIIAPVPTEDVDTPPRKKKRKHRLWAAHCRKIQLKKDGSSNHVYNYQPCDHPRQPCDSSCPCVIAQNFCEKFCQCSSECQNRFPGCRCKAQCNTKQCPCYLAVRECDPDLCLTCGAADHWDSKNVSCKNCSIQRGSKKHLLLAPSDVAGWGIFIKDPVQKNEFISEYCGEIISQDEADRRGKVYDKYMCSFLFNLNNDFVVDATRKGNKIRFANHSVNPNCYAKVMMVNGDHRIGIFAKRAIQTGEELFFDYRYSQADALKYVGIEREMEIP

For `CCCc1cc(C)[nH]c(=O)c1CNC(=O)c1cc(-c2ccnc(N3CCN(C)CC3)c2)cc2c1cnn2C(C)C`, the log2FC in [1] is 1.19; in experiment [2], 0.69; in [3], 0.56; in experiment [4], 0.53; in experiment [5], -0.38; in experiment [6] it was -0.42. Further, the log2FC in experiment [7] is -0.44; in experiment [8] it was -0.49; in experiment [9] it was -0.55; in [10], -0.62.

Regarding `OC[C@H]1O[C@@H](n2cnc3cc(Cl)c(Cl)cc32)[C@H](O)[C@@H]1O`, the log2FC in [11] amounted to 0.82; in experiment [12] it was 0.79; in experiment [13], 0.77; in experiment [14], 0.51; in experiment [15], 0.49; in experiment [16], 0.41. Further, the log2FC was -0.47 in experiment [17]; -0.58 in experiment [18]; -0.58 in [19]; -0.59 in [20]; -0.66 in [21]; -0.83 in experiment [22]. Moreover, the log2FC is -0.84 in [23] and -0.91 in [24].

The values above are taken from ChEMBL document CHEMBL5674883, “The Heterochromatin Landscape in Migrating Cells and the Importance of H3K27me3 for Associated Transcriptome Alterations” (Cells, 2018).
